Source: PubChem
STAT1 act – STAT1 signaling activators, primary screen, cell-based, HTS, luciferase reporter; NIH 3T3 STAT1-luciferase reporter, IFN-gamma, luminescence; 100% = IFN-gamma alone, no compound; activation (% of control), % at 5.5 µM; 2.6% of 200,000 active; AID 932, 2007;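 active means activation above the screen-wide mean activation plus 3 SD, cut at about 130% in these data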;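 further: raw ratio to IFN-gamma control signal so 100% means no change and 0% no light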
APP 5'UTR act – activators of APP 5'UTR luciferase reporter, primary screen, SH-SY5Y cells. SH-SY5Y APP 5'UTR luciferase reporter, luminescence; zero percent = DMSO vehicle wells. AID 1276, 2008. activation, % at 2 µM. 1% of 190,000 active;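 active means activation above a set limit, based on mean plus 3 SD of controls, cut at about 140% in these data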
NF-kB expr up – activators of NF-kB expression in neurons, primary screen, cell-based, HTS; human neuronal cells, NF-kB reporter expression; active compounds read high; fold change at 12.5 µM; 1.6% of 190,000 active; AID 1239, 2008; in the data active means fold change above about 3.3
STAT1 inh – STAT1 signaling inhibitors, primary screen, cell-based, HTS, luciferase reporter. AID 920, 2007. NIH 3T3 STAT1-luciferase reporter, IFN-gamma, luminescence. inhibition, % at 5.5 µM. 0.35% of 200,000 active;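 active means inhibition above a set limit, the mean inhibition across all tested compounds plus 3 SD, cut at about 34% in these data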;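 further: 0% = IFN-gamma with DMSO and 100% = IFN-gamma with 300 µM nifuroxazide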
STAT3 inh – IL-6 driven STAT3 reporter inhibitors, primary screen, U3A cells, luciferase, luminescence, MLSCN library; IL-6 STAT3-luciferase reporter; host cell line lacks STAT1; inhibition, % at 5.5 µM; 0.89% of 190,000 active; AID 862, 2007;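 active means inhibition above the mean inhibition across all screened compounds plus 3 SD, cut at about 44% in these data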;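 further: 0% = DMSO only wells and 100% = 100 µM nifuroxazide control wells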
STAT3 activator – IL-6 driven STAT3 reporter potentiators, primary screen, U3A cells, luciferase, luminescence, MLSCN library | IL-6 STAT3-luciferase reporter; 100% = signal with IL-6 EC80 alone | activation (% of control), % at 5.6 µM | 0.91% of 190,000 active | AID 871, 2007;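 active means activation above the screen-wide mean of compound activation plus 3 SD, cut at about 130% in these data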;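 further: 0% = background luminescence of wells with medium and substrate only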
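Material: human U3A cells carrying STAT3-luciferase construct. Measured by: reporter luminescence signal. Timing: compound 1 h, then IL-6 6 h at 37 °C.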
* marks the source's active call; other numbers are inactive results; nt = not tested or not shown. Rows were chosen to be rich in hits. Some 5.1% of all compounds tested hit in one or more screens of this group.

SMILES | STAT1 act | APP 5'UTR act | NF-kB expr up | STAT1 inh | STAT3 inh | STAT3 activator
O=C(CSc1ncccn1)NCc1cccs1 | 105 | 21 | 1.1 | -6 | 1 | 104
O=C(Nc1nc(-c2ccc(-c3ccccc3)cc2)cs1)c1cc([N+](=O)[O-])ccc1N1CCOCC1 | 107 | 15 | 1.1 | -10 | 2 | 103
CC(C)CC(=O)NC(=S)Nc1nc(-c2ccc(Cl)cc2)cs1 | 93 | 6 | 1.1 | 7 | 7 | 96
O=C(Nc1nc(-c2cccs2)cs1)C1=COCCO1 | 149* | 88 | 3.6* | -54 | -2 | 101
COC(=O)c1sccc1NC(=O)c1cccc(OC)c1 | 99 | -12 | 1.1 | 1 | -40 | 135*
Cc1[nH]n(-c2ccc([N+](=O)[O-])cc2)c(=O)c1N=Nc1nc2ccccc2s1 | 103 | 12 | nt | -3 | -70 | 163*
Cc1c(C(=O)N2CCCCC2)nn(-c2ccc(Cl)cc2)c(=O)c1C#N | 92 | 39 | 1.1 | 7 | -2 | 112
CCCCNC(=O)c1onc(CSc2ccccc2CC)c1C(=O)O | 97 | 7 | 1 | 3 | 120* | 7
O=C(NCc1ccccn1)C1CCCCC1 | 99 | 2 | 1.4 | 1 | 5 | 104
COc1ccc(-c2n(Cc3ccccc3)c3ccccc3[n+]2Cc2ccccc2)cc1 | 92 | 13 | 0.58 | 7 | 22 | 86
CCc1nc(C)cn1S(=O)(=O)c1cc(C)c(OC)cc1C | 93 | 8 | 1 | 7 | 18 | 92
COc1ccc(C(=O)NCc2nnc(SC)n2Cc2ccccc2)cc1 | 103 | 16 | 0.98 | -5 | 5 | 101
COc1cccc(C2=NN(S(C)(=O)=O)C(c3cccs3)C2)c1 (stereo not given) | 108 | 13 | 1.9 | -11 | 2 | 104
Cc1ccc2c(CN3CCC(C)CC3)cc(=O)oc2c1 | 138* | 78 | 4.1* | -41 | -9 | 113
Cc1ccc(-c2cc(=O)c3cc(Cl)ccc3[nH]2)cc1 | 143* | 138* | 1.8 | -44 | nt | nt
Oc1c(CN2CCCCC2)cc(COCc2ccccc2)c2cccnc12 | 100 | -85 | 3.8* | 0 | 1 | 103
O=C(NC1CCCCC1)C(c1ccc2ncccc2c1)N(Cc1ccccc1)C(=O)c1cccs1 (stereo not given) | 83 | -7 | 0.76 | 36* | -4 | 113
O=C(Nc1cc2c(oc1=O)CCCC2=O)c1ccc(Cl)cc1 | 136* | 18 | 1.4 | -40 | 16 | 92
CC(=O)c1c(C)[nH]c(C(=O)OCC(=O)NCCc2ccc(F)cc2)c1C | 93 | 13 | 0.97 | 8 | 7 | 98
COc1ccc(N2CCN(C(=O)c3cc4c(-c5ccc(Cl)cc5)nn(C)c4s3)CC2)cc1 | 90 | 2 | 0.56 | 12 | -30 | 133*
CCOc1ccc(C(=O)N/N=C/c2ccc(SC)cc2)cc1 | 108 | 8 | 1.1 | -9 | -2 | 99
N#Cc1ccc(N2Cc3ccccc3C2=NC(=O)c2cccnc2Cl)cc1 | 107 | 2 | 5* | -8 | 12 | 91
CCN(CC)CCn1c(NCc2nc3ccccc3n2Cc2ccccc2)nc2ccccc21 | 97 | 9 | 0.74 | 3 | -8 | 112
Cc1ccc(-n2nc(-c3ccco3)cc2C(=O)O)c(C)c1 | 111 | -7 | 1.1 | -13 | 2 | 100
Cc1cnc(CNC(=O)c2ccc(OC3CCN(C(=O)C4CC4)CC3)cc2)cn1 | 102 | -1 | 1.3 | -3 | 8 | 103
SMILES | STAT1 act | APP 5'UTR act | NF-kB expr up | STAT1 inh | STAT3 inh | STAT3 activator
Cc1ccc(NC(=O)c2ccc(CSc3nnc(C)s3)cc2)cc1 | 123 | 70 | 3.9* | -26 | 10 | 93
Cc1ccc(C(=O)NC2CCCCCC2)cc1N1CCCC1=O | 98 | 5 | 1.2 | 2 | -3 | 104
COc1ccc(C2=NN(S(C)(=O)=O)C(c3cccs3)C2)cc1 (stereo not given) | 143* | 110 | 3.9* | -48 | -14 | 119
Clc1ccc(-c2nnc(SCc3ccon3)o2)c(Cl)c1 | 141* | 144* | 9.7* | -28 | 35 | 72
O=C(NCc1cccnc1)c1ccc(NC(=O)c2cccc([N+](=O)[O-])c2)cc1 | 100 | -10 | 0.8 | -2 | 8 | 96
Cc1ccc(Nc2nc(-c3ccc(S(=O)(=O)N4CCOCC4)cc3)cs2)cc1Cl | 106 | 13 | 0.98 | -7 | -1 | 100
CN(C)S(=O)(=O)N1CCCC(C(=O)c2ccc(C(F)(F)F)cc2)C1 (stereo not given) | 96 | -4 | 0.95 | 2 | 4 | 103
CC(C)=CC(=O)Nc1ccc2c(c1)OCO2 | 111 | 126 | 4.5* | -12 | 14 | 91
COc1ccc(OC)c(Cc2nnc(CCC(=O)N3CCCCC3)o2)c1 | 132* | 19 | 1.9 | -37 | -12 | 113
CNC(=O)/C(C#N)=C/c1ccc(-c2ccccc2[N+](=O)[O-])o1 | 112 | -1 | 1.7 | -13 | 19 | 87
O=c1[nH]c2ccccc2cc1-c1noc(-c2cccnc2)n1 | 101 | 4 | 0.75 | -1 | 10 | 98
Cc1c(-c2ccc(Br)cc2)nc2ccccn12 | 148* | 129 | 2.4 | -53 | -14 | 118
COc1ccc2c(c1OC)C(=O)N(c1cccc(C)c1)C2 | 135* | 41 | 5.2* | -36 | 22 | 84
COc1ccc(Cc2n[nH]c(=S)n(N)c2=O)cc1 | 98 | -7 | 1 | 0 | 9 | 97
COc1ccc(CCNc2ncnc3c2oc2ccccc23)cc1OC | 77 | -12 | 0.34 | 25 | 80* | 37
COc1cccc([C@@H]2Oc3ccc(OC)cc3C(=O)[C@H]2O)c1 | 98 | 146* | 5.7* | 3 | 3 | 95
CC1CCN(C(=O)CCc2nnc(-c3ccccc3)o2)CC1 | 135* | 42 | 2.5 | -40 | -7 | 111
CN(C)c1ccc(CC(=O)c2nc3ccccc3s2)cc1 | 134* | 92 | 1.2 | -37 | -21 | 113
CC(=O)Nc1ccc(-c2cn3ccsc3n2)cc1 | 136* | 64 | 3.4* | -40 | 26 | 81
CCCCCn1nc(C)c(/C=N/NC(=O)c2ccoc2C)c1C | 119 | 59 | 1.2 | -20 | 0 | 101
Cc1ccc2nsnc2c1S(=O)(=O)N1CCOCC1 | 100 | -14 | 1 | 0 | 11 | 97
Cc1c(N=Nc2c(-c3ccc([N+](=O)[O-])cc3)[nH]n(C(N)=S)c2=O)cccc1[N+](=O)[O-] | 80 | -23 | 0.69 | 20 | 77* | 37
